Source: ChEMBL document CHEMBL4177770, “Discovery of MK-6169, a Potent Pan-Genotype Hepatitis C Virus NS5A Inhibitor with Optimized Activity against Common Resistance-Associated Substitutions” (J Med Chem, 2018)
Substitutions are numbered along the chain they refer to.

Key:
[1] = target: T1, Nonstructural protein 5A (Hepatitis C virus) (UniProt Q5L478); experiment: Inhibition of NS5A in HCV genotype 3a infected in HuH7 replicon cells assessed as decrease in viral replication after 3 days by RT-PCR method; type: cell-based; details: Hepatitis C virus subtype 3a
T1 sequence (whole entry): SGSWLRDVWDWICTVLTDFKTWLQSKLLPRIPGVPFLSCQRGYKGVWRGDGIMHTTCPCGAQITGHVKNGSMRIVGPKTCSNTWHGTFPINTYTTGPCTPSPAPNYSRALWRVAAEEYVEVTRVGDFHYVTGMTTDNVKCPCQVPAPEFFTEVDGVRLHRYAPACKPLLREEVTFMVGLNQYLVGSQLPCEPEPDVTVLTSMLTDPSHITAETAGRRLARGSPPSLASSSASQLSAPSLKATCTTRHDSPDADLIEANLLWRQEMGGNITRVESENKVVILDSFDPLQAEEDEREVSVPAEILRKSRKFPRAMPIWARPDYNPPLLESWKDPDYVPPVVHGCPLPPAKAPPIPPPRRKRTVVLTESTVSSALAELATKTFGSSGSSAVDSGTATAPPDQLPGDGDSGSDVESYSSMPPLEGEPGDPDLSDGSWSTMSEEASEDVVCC

[2] = target: T1, Nonstructural protein 5A (Hepatitis C virus); experiment: Inhibition of NS5A M28T mutant in HCV genotype 1a infected in HuH7 replicon cells assessed as decrease in viral replication after 3 days by RT-PCR method; type: cell-based; details: Hepatitis C virus subtype 1a
[3] = Cmax in Wistar Han rat at 100 mg/kg, po by LC/MS method; type: ADME, organism-based; parameters: dose 100 mg/kg, route oral; details: in vivo
Method in brief: (§1)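 Single rising oral dose study in fed male Wistar Han rats, dosed PO in 10% TWEEN at the indicated doses. Plasma was obtained by centrifuging the blood, and compound levels were determined by LC/MS.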

[4] = Drug level in Wistar Han rat at 300 mg/kg, po measured at 24 hrs by LC/MS method; type: ADME, organism-based; details: in vivo, read-out: Drug uptake; method in brief: as §1
[5] = AUC in Wistar Han rat at 10 mg/kg, po by LC/MS method; type: ADME, organism-based; details: in vivo
Method in brief: (§2)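 Male Wistar Han rats, two per dosing group, dosed orally at 10 mg/kg in 10% TWEEN. Plasma was separated from collected blood by centrifugation and analysed by LC/MS.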

[6] = target: T1, Nonstructural protein 5A (Hepatitis C virus); experiment: Inhibition of NS5A in HCV genotype 2a infected in HuH7 replicon cells assessed as decrease in viral replication after 3 days by RT-PCR method; type: cell-based; details: Hepatitis C virus subtype 2a
[7] = target: T1, Nonstructural protein 5A (Hepatitis C virus); experiment: Inhibition of NS5A D168Y mutant in HCV genotype 1b infected in HuH7 replicon cells assessed as decrease in viral replication after 3 days by RT-PCR method; type: cell-based; details: Hepatitis C virus subtype 1b
[8] = Resistance ratio of EC90 for NS3 D168Y mutant in HCV genotype 1b infected in HuH7 replicon cells to EC90 for NS5A in HCV genotype 1a infected in HuH7 replicon cells
[9] = Cmax in Wistar Han rat at 10 mg/kg, po by LC/MS method; type: ADME, organism-based; parameters: dose 10 mg/kg, route oral; details: in vivo; method in brief: as §2
[10] = target: T1, Nonstructural protein 5A (Hepatitis C virus); experiment: Inhibition of NS5A A92K mutant in HCV genotype 1b infected in HuH7 replicon cells assessed as decrease in viral replication after 3 days by RT-PCR method; type: cell-based; details: Hepatitis C virus subtype 1b
[11] = Cmax in Wistar Han rat at 300 mg/kg, po by LC/MS method; type: ADME, organism-based; parameters: dose 300 mg/kg, route oral; details: in vivo; method in brief: as §1
[12] = tested on: Hepatitis C virus subtype 1a; experiment: Resistance ratio of EC90 for NS5A K24R mutant in HCV genotype 1a infected in HuH7 replicon cells to EC90 for NS5A in HCV genotype 1a infected in HuH7 replicon cells; type: cell-based
[13] = Resistance ratio of EC90 for NS5A L31M mutant in HCV genotype 1b infected in HuH7 replicon cells to EC90 for NS5A in HCV genotype 1a infected in HuH7 replicon cells; type: cell-based
[14] = tested on: NS3 (Hepatitis C virus), A3EZJ3 [R155K]; experiment: Inhibition of NS3 R155K mutant in HCV genotype 1a infected in HuH7 replicon cells assessed as decrease in viral replication after 3 days by RT-PCR method; type: cell-based; details: Hepatitis C virus subtype 1a
[15] = tested on: Hepatitis C virus subtype 1a; experiment: Resistance ratio of EC90 for NS5A A92P mutant in HCV genotype 1a infected in HuH7 replicon cells to EC90 for NS5A in HCV genotype 1a infected in HuH7 replicon cells; type: cell-based
[16] = tested on: T2, Nonstructural protein 5A (Hepatitis C virus), Q5L478 [Y93H]; experiment: Inhibition of NS5A Y93H mutant in HCV genotype 1a infected in HuH7 replicon cells assessed as decrease in viral replication after 3 days by RT-PCR method; type: cell-based; details: Hepatitis C virus subtype 1a
T2 sequence (whole entry): T1 sequence (whole entry) with Y93H

[17] = tested on: Hepatitis C virus subtype 1a; experiment: Resistance ratio of EC90 for NS5A L31M/Y93C double mutant in HCV genotype 1a infected in HuH7 replicon cells to EC90 for NS5A in HCV genotype 1a infected in HuH7 replicon cells; type: cell-based
[18] = Resistance ratio of EC90 for NS5A in HCV genotype 4a infected in HuH7 replicon cells to EC90 for NS5A in HCV genotype 1a infected in HuH7 replicon cells; type: cell-based
[19] = target: T1, Nonstructural protein 5A (Hepatitis C virus); experiment: Inhibition of NS5A R81S mutant in HCV genotype 1a infected in HuH7 replicon cells assessed as decrease in viral replication after 3 days by RT-PCR method; type: cell-based; details: Hepatitis C virus subtype 1a
[20] = Tmax in Wistar Han rat at 10 mg/kg, po by LC/MS method; type: ADME, organism-based; details: in vivo; method in brief: as §2
[21] = Clearance in Wistar Han rat at 2 mg/kg, iv by LC/MS method; type: ADME, organism-based; details: in vivo
Method in brief: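 Male Wistar Han rats, two per group, dosed IV at 2 mg/kg in 60% PEG200. Plasma was obtained by centrifuging the blood, and compound concentrations were measured by LC/MS.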

[22] = Drug level in Wistar Han rat at 100 mg/kg, po measured at 24 hrs by LC/MS method; type: ADME, organism-based; details: in vivo, read-out: Drug uptake; method in brief: as §1
[23] = tested on: NS3 (Hepatitis C virus), A3EZJ3 [A156T]; experiment: Inhibition of NS3 A156T mutant in HCV genotype 1b infected in HuH7 replicon cells assessed as decrease in viral replication after 3 days by RT-PCR method; type: cell-based; details: Hepatitis C virus subtype 1b
[24] = Oral bioavailability in Wistar Han rat at 10 mg/kg by LC/MS method; type: ADME, organism-based; details: in vivo; method in brief: as §2

`COC(=O)N[C@H](C(=O)N1CCC[C@H]1c1ncc(-c2cc(F)c3c(c2)O[C@@H](c2ccc(C4CC4)s2)n2c-3cc3cc(-c4cnc([C@@H]5CCCN5C(=O)[C@@H](NC(=O)OC)[C@@H]5CCOC(C)(C)C5)[nH]4)ccc32)[nH]1)C(C)C` gave an EC90 [1] of 1 to 6.6 pM, an EC90 [2] of 2 pM and a Cmax [3] of 760 nM. For the same compound, the concentration at 24 h [4] was 164 nM, the AUC [5] was 0.95 to 1.65 µM·h and the EC90 [6] was 2.7 pM. The EC90 [7] was 1.8 pM, the Ratio [8] was < 1 and the Cmax [9] was 150 to 183 nM. The EC90 [10] was 26 pM, the Cmax [11] was 1060 nM and the Ratio [12] was < 1. For the same compound, the Ratio [13] was < 1, the EC90 [14] was 1.9 pM and the Ratio [15] was < 1. It also gave an EC90 [16] of 33 pM, a Ratio [17] of 43 and a Ratio [18] of 2. It also gave an EC90 [19] of 0.33 pM, a Tmax [20] of 3 h and a clearance [21] of 7 mL/min/kg. For the same compound, the concentration at 24 h [22] was 72 nM, the EC90 [23] was 4 pM and the bioavailability [24] was 6.6%.
